Screens (PubChem)
ASAP1 inh: blocks human ASAP1-stimulated Arf1 GTP hydrolysis; GDP FP detection; inhibition, % at 16.5 µM; actives 0.19% (n = 360,000); AID 624377; in the data active = inhibition above about 25%;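 also: 0% = vehicle with enzyme and substrate and 100% = no enzyme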
Target sequence (Q9ULH1 325-724 limits assumed): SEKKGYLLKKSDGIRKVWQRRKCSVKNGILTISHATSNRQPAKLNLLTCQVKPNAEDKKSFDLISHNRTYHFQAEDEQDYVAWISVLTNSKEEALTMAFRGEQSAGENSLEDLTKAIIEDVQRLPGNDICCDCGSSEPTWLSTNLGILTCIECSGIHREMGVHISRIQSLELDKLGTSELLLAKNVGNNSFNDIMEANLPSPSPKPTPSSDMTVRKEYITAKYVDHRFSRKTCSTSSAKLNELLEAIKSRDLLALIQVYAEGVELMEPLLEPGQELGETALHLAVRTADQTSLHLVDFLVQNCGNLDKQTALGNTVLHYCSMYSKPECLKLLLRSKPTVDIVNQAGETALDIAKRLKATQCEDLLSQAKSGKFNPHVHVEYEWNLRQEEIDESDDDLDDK
DDE Tn6 FP inh: DD(E)-Tn6 binding inhibition, primary FP screen; P02675; Fibrin DD(E) TRITC-Tn6 fluorescence polarization displacement; inhibition, % at 8.3 µM; actives 0.21% (n = 370,000); AID 720509;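 active = inhibition above a per-campaign cutoff: mean of compounds within control limits plus 3 SD, cut at about 15% in these data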;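 also: 0% = median of all compound wells on the plate and 100% = blocking peptide control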
DDE Tn7 FP inh: DD(E)-Tn7 binding inhibition, primary FP screen; inhibition, % at 8.3 µM; actives 0.13% (n = 370,000); AID 720508; P02675; FP displacement of FITC-Tn7 peptide from fibrin DD(E); 0% = median of compound wells per plate;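 active = inhibition above the mean of compounds falling within the control limits plus 3 SD of them, cut at about 14% in these data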;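 also: 0% = plate median of compound wells and 100% = 10 µM Aha-Tn7 peptide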
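Test system: human clot-derived fibrin DD(E) complex / Quantity: 2 µM final DD(E) protein / Incubation: 10 min plus 3 h, room temperature / Measured by: fluorescence polarization / Benchmarks: high control of 10 µM Aha-Tn7 peptide / Replicates: singlicate testing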
ARFGAP1 inh: rat ARFGAP1 inhibition; Arfgap1-stimulated ARF1 GTP hydrolysis, GDP FP detection; inhibition, % at 16.5 µM; actives 0.26% (n = 360,000); Q62848;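 active = inhibition above a per-plate limit, mean inhibition of low control wells plus 3 SD, cut at about 25% in these data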;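 also: 0% = DMSO wells with enzyme and 100% = wells lacking Arfgap1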
Target sequence (Q62848 1-136 limits assumed): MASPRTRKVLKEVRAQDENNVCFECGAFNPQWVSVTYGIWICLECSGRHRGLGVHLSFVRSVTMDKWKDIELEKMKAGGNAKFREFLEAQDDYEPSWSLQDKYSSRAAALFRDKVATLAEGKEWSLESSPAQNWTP
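Assay system: Rat Arfgap1 GAP domain (His6, aa 1-136), purified enzyme | Buffer or medium: HEPES 25 mM pH 7.5, NaCl 150 mM, MgCl2, DTT | Schedule: GTP hydrolysis reaction 2 h at 25 °C | Signal: FP of antibody-bound GDP Alexa 633 tracer, ex 620/em 688 nm | Measure: Percent inhibition of Arfgap1-stimulated GTP hydrolysis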
ASAP1 GAP conf: ASAP1 inhibition confirmed; shares compounds with ASAP1 inh; ASAP1-stimulated Arf1 GTPase, GDP fluorescence polarization; inhibition, % at 16.5 µM; actives 37% (n = 620);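 active = mean inhibition over triplicates exceeds the hit threshold derived for the earlier primary screening run, cut at about 25% in these data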
ARFGAP1 confirm: confirmation of rat ARFGAP1 inhibitors; AID 651608; actives 30% (n = 890); shares compounds with ARFGAP1 inh; ARFGAP1-stimulated ARF1 GTP hydrolysis, GDP tracer FP; inhibition, % at 16.5 µM;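 active = average inhibition over triplicates above the hit cutoff set in the earlier primary screen, cut at about 25% in these data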;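 also: 0% = Arfgap1 plus ARF1-GTP with DMSO and 100% = wells lacking Arfgap1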
* hit, by the source's call; nt = no result shown. Most compounds without a hit are left out; they make up all but 0.74% or so of the library.

SMILES	ASAP1 inh	DDE Tn6 FP inh	DDE Tn7 FP inh	ARFGAP1 inh	ASAP1 GAP conf	ARFGAP1 confirm
CN(C(=O)CCN1CCCO1)C1CCCN(Cc2ccccc2F)C1 (centres undefined)	-11	-2	-4	-1	nt	nt
COc1ccc([N+](=O)[O-])cc1NC(=O)c1ccc(-n2nc(C)cc2C)cc1	26*	0	2	35*	39*	71*
Clc1cccc(Cl)c1CON/C=N/c1ncnc2sccc12	93*	2	-3	86*	67*	66*
Oc1ccc2ccccc2c1C=NN1CCN(Cc2ccc(Cl)cc2)CC1	nt	2	-1	nt	nt	nt
C#CCOc1ccccc1C(=O)NNc1ccc([N+](=O)[O-])cc1[N+](=O)[O-]	2	6	3	7	nt	nt
COc1cc2c3nnc(-c4ccc(F)cc4)c-3cn(Cc3ccccc3F)c2cc1OC	58*	0	-2	152*	83*	172*
COc1ccc(C(=O)Nc2ccc3nc(N4CCN(C)CC4)cc(C)c3c2)c(OC)c1	37*	-2	3	50*	66*	71*
O=C(/C=C\c1cn(-c2ccccc2)nc1-c1ccccc1)Nc1nccs1	50*	-4	-2	50*	32*	72*
CC(=O)Nc1cc(-c2ccc(N3CCN(C)CC3)cc2)cn2c(-c3ccccc3)cnc12	6	5	2	6	nt	nt
C[C@@H]1CN([C@@H](C)CO)C(=O)CCCn2cc(nn2)CO[C@H]1CN(C)C(=O)c1ccncc1	-3	-3	6	-7	nt	nt
CCc1cc[n+](-c2nc([O-])sc2C=O)cc1	-7	1	6	0	nt	nt
COc1cc(NC(=O)c2cc3c(C)nc4ccccc4c3o2)cc(OC)c1OC	33*	-33	-6	47*	69*	52*
Cc1ccc(-n2nc(C)c3c2OC(N)=C(C#N)C3c2ccc(F)cc2)cc1 (centres undefined)	8	-2	3	-6	nt	nt
Cc1ccc2nc(SCC(=O)N3CCCCCC3)nc(=O)n2c1	44*	6	-2	62*	44*	77*
Cc1ccc2nc(SCC(=O)N3CCCCC3)nc(=O)n2c1	29*	1	0	48*	33*	57*
O=c1[nH]c(Nc2ccccc2)cc2ccccc12	25*	0	1	33*	13	-1
O=C(N/N=C/c1cc(Cl)ccc1O)c1ccc(Br)cc1	52*	-4	5	65*	76*	99*
CC(=O)c1cccc(-c2ccc3c(=O)[nH]c(Nc4ccccc4)cc3c2)c1	53*	9	-2	30*	39*	26*
CC(C)C[C@H]1COc2ccc(Cl)cc2S(=O)(=O)N1C[C@H](NC(=O)OC(C)(C)C)C(C)C	12	2	8	-9	nt	nt
COc1cc(/C=C2\C(=O)N(c3ccccc3)N=C2C)ccc1Oc1ccc([N+](=O)[O-])cc1[N+](=O)[O-]	-7	5	0	14	nt	nt
COc1ccc(-c2cc(-c3ccc(OC)c(OC)c3)n[nH]2)c(O)c1	38*	-11	5	31*	34*	37*
COc1ccc(-c2nn(C)c3sc(C(=O)NCCN(C)C)cc23)cc1OC	26*	-12	7	33*	54*	54*
NC(=O)c1ncn([C@@H]2O[C@H](C(=O)N[C@H](Cc3ccccc3)C(=O)N3CCN(c4ccc(Cl)cn4)CC3)[C@@H](O)[C@H]2O)n1	0	-1	0	6	nt	nt
COc1ccc(/C=N/NC(=O)c2cccc([N+](=O)[O-])c2)cc1OC	-6	-7	5	4	nt	nt
O=C(CSc1ccccc1)Nc1ccc(-c2nc3ccccc3[nH]2)cc1	57*	1	0	45*	57*	59*
SMILES	ASAP1 inh	DDE Tn6 FP inh	DDE Tn7 FP inh	ARFGAP1 inh	ASAP1 GAP conf	ARFGAP1 confirm
Cc1cc2ncn(/N=C/c3cccnc3)c2cc1C	8	4	4	-3	nt	nt
C=CCN(CC=C)CCCOc1ccc(C)cc1OC	51*	2	4	46*	0	-7
COC(=O)Cn1cc(/C=N/NC(=O)COc2cccc3cccnc23)c2ccccc21	36*	5	-4	29*	34*	31*
N#Cc1ccc(-c2ccc(OCC(=O)NCC(=O)Nc3ccc(F)c(F)c3F)cc2)cc1	37*	-4	-4	58*	51*	80*
C[C@H](CO)N1C[C@H](C)[C@@H](CN(C)S(=O)(=O)c2cccs2)Oc2ccc(NC(=O)NC3CCCCC3)cc2C1=O	1	5	-4	-11	nt	nt
COC(=O)c1ccc(NC(=O)c2ccc(NC(=O)c3ccco3)cc2)cc1	26*	2	-1	39*	38*	52*
O=S(=O)(c1ccc(C(F)(F)F)cc1)N1CCCc2nc(-c3ccc(F)cc3)ccc21	-8	15	10	2	nt	nt
COc1cc2c3nnc(-c4ccccc4)c-3cn(Cc3ccccc3F)c2cc1OC	58*	5	-4	36*	116*	36*
Cc1cc(C)n(-c2nc3ccccc3c(=O)n2OCC(=O)N(C)C)n1	1	-6	4	-1	nt	nt
COc1ccc(NC(=O)C[C@H]2C(=O)N(c3ccc(OC)cc3)C[C@@H]2c2ccc(Br)cc2)cc1	-5	0	6	2	nt	nt
C/C=C(/C)C(=O)Nc1cccc(C2=NOC3(C2)C[C@@H](C(N)=O)N(C(=O)CC)C3)c1 (some centres undefined)	1	7	0	8	nt	nt
CCCCNc1cccc2c1S(=O)(=O)N[C@H](CC(C)C)CO2	6	-1	5	-7	nt	nt
CCN1CCN(Cc2ccc(NC(=O)c3cc(NC(=O)c4cncc(-c5ccc(C#N)cc5)c4)cc(OC)c3)cc2C(F)(F)F)CC1	57*	11	8	67*	75*	108*
Cc1ccc(OCc2ccc(C(=O)Nc3ccc(C(N)=O)cc3)o2)c([N+](=O)[O-])c1	60*	-3	0	86*	88*	116*
CC(=O)Nc1cc(-c2ccc(N3CCN(C)CC3)cc2)cn2c(-c3ccc(S(C)(=O)=O)cc3)cnc12	69*	-3	-11	74*	148*	142*
O=C(O)c1cc(NN=Nc2cccc([N+](=O)[O-])c2)cc([N+](=O)[O-])c1	29*	-6	-2	48*	81*	94*
COC(=O)[C@@]12CCCCC3=C1N(CCC3)C(=O)[C@H]2CC(=O)NCc1cccs1	nt	5	-5	nt	nt	nt
Cc1ccc2c(c1)[C@H]1[C@H](CO2)[C@H](c2ccccc2)[C@]2(C)C(=O)N(Cc3ccc(Cl)cc3)CC(=O)N12	-3	-8	-7	4	nt	nt
COc1ccc(/C=C2\C(=O)NC(=O)c3ccccc32)cc1OC	44*	-2	1	33*	41*	19
CCOC(=O)c1cccc(Nc2nc(-c3cccnc3)nc3ccccc23)c1	8	3	2	17	nt	nt
CC1(C)CCC(C)(C)c2cc(NC(=O)c3ccc(C(=O)O)cc3)ccc21	nt	-3	-1	nt	nt	nt
